The text below walks through data of ChEMBL document CHEMBL3997773, “Synthesis of C-4-Substituted Steviol Derivatives and Their Inhibitory Effects against Hepatitis B Virus” (J Nat Prod, 2016).

The nature of series [1]: Antiviral activity against Hepatitis B virus in human HepG2.2.15 cells assessed as inhibition of viral DNA replication by RT-PCR method.
Series [2] can be described thus: Antiviral activity against Hepatitis B virus subtype adw2 infected in human HepG2.2.15 cells assessed as inhibition of HBeAg secretion by EIA.
Series [3] can be described thus: Cytotoxicity against human HepG2.2.15 cells assessed as reduction in cell viability after 3 days by MTS assay. The conditions noted are these: read-out: TC50.
A short description of series [4]: Selectivity index, ratio of TC50 for human HepG2.2.15 cells to IC50 for Hepatitis B virus subtype adw2 infected in human HepG2.2.15 cells assessed as inhibition of HBeAg secretion.
Series [5] can be described thus: Antiviral activity against Hepatitis B virus subtype adw2 infected in human HuH7 cells assessed as inhibition of HBsAg secretion by EIA. The format is functional, cell-based. As to conditions: Huh-7.
A short description of series [6]: Selectivity index, ratio of TC50 for human HepG2.2.15 cells to IC50 for Hepatitis B virus subtype adw2 infected in human HuH7 cells assessed as inhibition of viral DNA replication.
A short description of series [7]: Selectivity index, ratio of TC50 for human HepG2.2.15 cells to IC50 for Hepatitis B virus subtype adw2 infected in human HuH7 cells assessed as inhibition of HBsAg secretion.
In series [8] the test system is Hepatitis B virus subtype adw2. The series is described as follows: Antiviral activity against Hepatitis B virus subtype adw2 infected in human HepG2.2.15 cells assessed as inhibition of HBeAg secretion by EIA.
In series [9] the test system is Hepatitis B virus subtype adw2. The series is described as follows: (§1) Antiviral activity against Hepatitis B virus subtype adw2 infected in human HuH7 cells assessed as inhibition of viral DNA replication by RT-PCR method. The format is functional, cell-based.
The subject of series [10] is Hepatitis B virus subtype adw2. Description: Antiviral activity against Hepatitis B virus subtype adw2 infected in human HepG2.2.15 cells assessed as inhibition of HBsAg secretion by EIA.
A short description of series [11]: Antiviral activity against Hepatitis B virus in human HepG2.2.15 cells assessed as inhibition of HBsAg secretion by EIA.
Series [12] in a line: as §1. The format is functional, cell-based. As to conditions: Huh-7.
Series [13] in a line: Antiviral activity against Hepatitis B virus subtype adw2 in human HepG2.2.15 cells assessed as inhibition of viral DNA replication by RT-PCR method.
A short description of series [14]: Antiviral activity against Hepatitis B virus subtype adw2 infected in human HuH7 cells assessed as reduction in HBx level at 5 ug/ml after 2 days by immunoblot method relative to control. The format is functional. A digest of the protocol: (§2)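 Huh7 cells were transfected with pHBV1.2 (1.2-fold HBV adw2 genome) for 2 days, then exposed to 2.5, 5 or 10 μg/mL for another 2 days. Whole-cell protein was extracted with protease inhibitors. SHBs, HBcAg and HBx were detected by immunoblot, with α-tubulin for comparison.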
On the technique in general: In western blotting, separated proteins are transferred to a membrane and probed.

The nature of series [15]: Antiviral activity against Hepatitis B virus subtype adw2 infected in human HuH7 cells assessed as reduction in HBcAg level at 5 ug/ml after 2 days by immunoblot method relative to control. It is filed as functional. A digest of the protocol: as §2
Series [16] relates to Hepatitis B virus subtype adw2. The series is described as follows: Antiviral activity against Hepatitis B virus subtype adw2 infected in human HuH7 cells assessed as inhibition of viral DNA replication at 10 uM after 2 days by RT-PCR method. It is filed as functional, cell-based. The gist of the method: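 Huh7 cells transfected with pHBV1.2, a plasmid carrying 1.2-fold of the HBV adw2 genome, for 2 days, then treated for another 2 days. Secreted viral particles were isolated from the culture medium and extracellular HBV DNA quantified by real-time PCR against untreated or vehicle controls; n = 3.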

Molecules are shown by their SMILES. The source made the active and inactive calls. No cut-off for these calls is given here.

The IC50 is the concentration that gives 50% inhibition. Turning to `C=C1C[C@@]23CC[C@H]4[C@@](C)(CCC[C@@]4(C)NC(=O)c4ccc(OCC)cc4)[C@@H]2CC[C@]1(O)C3`, the IC50 in series [1] amounted to 4 µM; in series [2] it was 3.4 µM; in [5], 2.7 µM. Besides, the CC50 at 72 h in series [3] stood at 56.3 µM. The selectivity ratio in series [4] worked out at 16.6; in series [6] it was 14.1; in series [7], 20.9.

As for `C=C1C[C@@]23CC[C@H]4[C@@](C)(CCC[C@@]4(C)NC(=O)c4ccc(F)cc4)[C@@H]2CC[C@]1(O)C3`, the inhibition result in series [8], in [9] and in series [10] was “Active” in each case.

Regarding `C=C1C[C@@]23CC[C@H]4[C@@](C)(CCC[C@@]4(C)NC(=O)Nc4ccc(C)cc4)[C@@H]2CC[C@]1(O)C3`, the IC50 in series [11] stood at 59.6 µM.

In the case of `O=c1[nH]cc(F)c(=O)[nH]1` [FLUOROURACIL], in series [3], the CC50 at 72 h stood at 228 µM.

For `C=C1C[C@@]23CC[C@H]4[C@@](C)(CCC[C@@]4(C)NC(=O)Nc4ccc(Br)cc4)[C@@H]2CC[C@]1(O)C3`, the inhibition entry in series [8] and in [10] was “Active” in each case.

In the case of `C=C1C[C@@]23CC[C@H]4[C@@](C)(CCC[C@@]4(C)NC(=O)c4ccc(OC)cc4)[C@@H]2CC[C@]1(O)C3`, the inhibition entry in [8], in series [9] and in [10] was “Active” in each case.

`C=C1C[C@@]23CC[C@H]4[C@@](C)(CCC[C@@]4(C)N)[C@@H]2CC[C@]1(O)C3`: the results for the IC50 in series [11], in series [1] and in [2] were 30.7 µM, 35.8 µM and 31.2 µM, respectively. In addition, the CC50 at 72 h in series [3] was determined as 169 µM. Also, the selectivity ratio in [4] stood at 5.4; in [6], 4.7; in series [7], 5.5.

Consider `C=C1C[C@@]23CC[C@H]4[C@@](C)(CCC[C@@]4(C)NC(=O)c4ccc(Br)cc4)[C@@H]2CC[C@]1(O)C3`, for which the inhibition entry in series [8], in series [9] and in series [10] was “Active” each time.

Regarding `C=C1C[C@@]23CC[C@H]4[C@@](C)(CCC[C@@]4(C)NC(=O)Nc4ccccc4)[C@@H]2CC[C@]1(O)C3`, the IC50 in series [5] is 33.5 µM.

For the molecule `C=C1C[C@@]23CC[C@H]4[C@@](C)(CCC[C@@]4(C)C(=O)O)[C@@H]2CC[C@]1(O)C3` [STEVIOL], the IC50 in series [2] came out at 16.6 µM; in series [12] it was 19.9 µM; in series [5], 20.8 µM. Moreover, the CC50 at 72 h in series [3] is 474 µM. Besides, the selectivity ratio in [4] is 28.6; in series [6], 23.8; in series [7], 22.8.

With `C=C1C[C@@]23CC[C@H]4[C@@](C)(CCC[C@@]4(C)NC(=O)CCC)[C@@H]2CC[C@]1(O)C3`, the inhibition result in series [8] and in series [10] was “Active” each time.

As for `C=C1C[C@@]23CC[C@H]4[C@@](C)(CCC[C@@]4(C)NC(=O)CCCCC)[C@@H]2CC[C@]1(O)C3`, the inhibition result in [8], in series [9] and in series [10] was “Active” throughout.

For `C=C1C[C@@]23CC[C@H]4[C@@](C)(CCC[C@@]4(C)NC(=O)c4ccc(I)cc4)[C@@H]2CC[C@]1(O)C3`, the IC50 stood at 14.2 µM in series [11], 21.9 µM in [1] and 23.9 µM in series [2]. Also, the CC50 at 72 h in series [3] was 413 µM. For the same molecule, the selectivity ratio in series [4] came to 17.3; in series [6] it was 18.8; in series [7], 29.1.

Turning to `C=C1C[C@@]23CC[C@H]4[C@@](C)(CCC[C@@]4(C)NC(=O)c4ccc(C#N)cc4)[C@@H]2CC[C@]1(O)C3`, the IC50 worked out at 9 µM in series [1], 13.6 µM in [2] and 8.3 µM in [5]. In addition, the CC50 at 72 h in series [3] was 125 µM. Moreover, the results for the selectivity ratio in [4], in series [6] and in series [7] were 9.2, 13.9 and 15.1, respectively.

For `C=C1C[C@@]23CC[C@H]4[C@@](C)(CCC[C@@]4(C)NC(=O)c4ccc(Cl)cc4)[C@@H]2CC[C@]1(O)C3`, the inhibition entry in [8], in series [9] and in series [10] was “Active” in each case.

In the case of `C=C1C[C@@]23CC[C@H]4[C@@](C)(CCC[C@@]4(C)NC(=O)CCCC)[C@@H]2CC[C@]1(O)C3`, the inhibition entry in [8], in series [9] and in series [10] was “Active” in each case.

For the molecule `C=C1C[C@@]23CC[C@H]4[C@@](C)(CCC[C@@]4(C)N=C=O)[C@@H]2CC[C@]1(O)C3`, the IC50 in [11] was 19.1 µM; in series [2] it was 28.5 µM; in series [12], 30 µM. Besides, the CC50 at 72 h in series [3] amounted to 337 µM. In addition, the results for the selectivity ratio in series [4], in series [6] and in series [7] were 11.8, 11.2 and 17.6, respectively.

With `C=C1C[C@@]23CC[C@H]4[C@@](C)(CCC[C@@]4(C)NC(=O)Nc4ccc(OC)c(OC)c4)[C@@H]2CC[C@]1(O)C3`, the IC50 in [13] was 14.3 µM; in [11] it was 11.7 to 14 µM; in [2], 7.7 to 13.6 µM.

`C=C1C[C@@]23CC[C@H]4[C@@](C)(CCC[C@@]4(C)NC(=O)Nc4ccc(OC)cc4)[C@@H]2CC[C@]1(O)C3`: the results for the IC50 in series [13], in [11] and in series [2] were 14.7 µM, 11.7 to 14 µM and 7.7 to 13.6 µM, respectively.

For the molecule `Nc1ccn([C@@H]2CS[C@H](CO)O2)c(=O)n1` [LAMIVUDINE], the IC50 in series [1] is 108 µM. Also, the “fold change (FC)” value in series [14] turned out to be 0.17; in series [15], 0.21. Also, the CC50 at 72 h in [3] is 2360 µM. Also, the selectivity ratio in series [6] came to 22.

Take `C=C1C[C@@]23CC[C@H]4[C@@](C)(CCC[C@@]4(C)NC(=O)c4ccc(CC)cc4)[C@@H]2CC[C@]1(O)C3`: the inhibition entry in series [8], in series [9] and in series [10] was “Active” in each case.

With `C=C1C[C@@]23CC[C@H]4[C@@](C)(CCC[C@@]4(C)NC(C)=O)[C@@H]2CC[C@]1(O)C3`, the inhibition result in series [8], in [9] and in [10] was “Active” each time.

As for `C=C1C[C@@]23CC[C@H]4[C@@](C)(CCC[C@@]4(C)NC(=O)Nc4cc(OC)c(OC)c(OC)c4)[C@@H]2CC[C@]1(O)C3`, the IC50 is 6.3 µM in series [13], 11.7 to 14 µM in series [11] and 7.7 to 13.6 µM in series [2].

As to `C=C1C[C@@]23CC[C@H]4[C@@](C)(CCC[C@@]4(C)NC(=O)Nc4ccc(F)cc4)[C@@H]2CC[C@]1(O)C3`, the inhibition result in [8] and in [10] was “Active” each time.

In the case of `C=C1C[C@@]23CC[C@H]4[C@@](C)(CCC[C@@]4(C)NC(=O)Nc4ccc(Cl)cc4)[C@@H]2CC[C@]1(O)C3`, the IC50 in series [13] is 4.5 µM; in series [2], 5 µM; in series [5], 8 µM. Moreover, the selectivity ratio in [6] worked out at 6.6.

Turning to `C=C1C[C@@]23CC[C@H]4[C@@](C)(CCC[C@@]4(C)NC(=O)c4ccccc4)[C@@H]2CC[C@]1(O)C3`, the inhibition result in series [8], in series [9] and in series [10] was “Active” each time.

On to `COc1ccc(C[C@H]2NC[C@H](O)[C@H]2OC(C)=O)cc1`, for which the inhibition entry in series [16] is “inactive”.

For `C=C1C[C@@]23CC[C@H]4[C@@](C)(CCC[C@@]4(C)NC(=O)c4cccs4)[C@@H]2CC[C@]1(O)C3`, the inhibition entry in [8], in series [9] and in series [10] was “Active” in each case.

For `C=C1C[C@@]23CC[C@H]4[C@@](C)(CCC[C@@]4(C)NC(=O)CC)[C@@H]2CC[C@]1(O)C3`, the inhibition result in series [8] and in series [10] was “Active” in each case.

On to `C=C1C[C@@]23CC[C@H]4[C@@](C)(CCC[C@@]4(C)NC(=O)c4ccc(C)cc4)[C@@H]2CC[C@]1(O)C3`, for which the inhibition result in series [8], in series [9] and in [10] was “Active” throughout.
